Reference: paper PMC7341966 (Journal of medicinal chemistry, 2018)
Square brackets hold non-standard residues; d marks the D form. Peptide text beside a SMILES is read from it. * marks the point of attachment. X4 = CC[C@H](C)[C@@H](OC(=O)[C@H](Cc1ccccc1)N(C)C)C(=O)*; X1 = CC[C@H](C)[C@@H](OC(=O)/C=C/c1ccccc1)C(=O)*; X3 = CC[C@H](C)[C@@H](OC(=O)/C=C\c1ccccc1)C(=O)*; X5 = CC[C@H](C)[C@@H](OC(=O)C#Cc1ccccc1)C(=O)*; X2 = CC[C@H](C)[C@@H](OC(=O)CCc1ccccc1)C(=O)*; Hmp(2R,3S) = CC[C@H](C)[C@@H](O)C(=O)O; dNMeF = CN[C@H](Cc1ccccc1)C(=O)O; NMeL = CN[C@@H](CC(C)C)C(=O)O; dHiv = CC(C)[C@@H](O)C(=O)O

Assays:
[1] = system: CXCR7, CCR10, OXTR, SSTR3, and TACR2; assay: GPCR secondary screen, dose-response against the five hits; assay type: cell-based; conditions: up to 20 μM
Procedure, shortened: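 Secondary β-arrestin (PathHunter) screen on the five receptors, run in agonist and antagonist modes. Dosing was 10 points by 3-fold serial dilution from 20 μM, in duplicate, with 1% vehicle. Chemiluminescent β-galactosidase read after 1 h detection at RT.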

MDA-MB-231 cells [2] = assay: Transwell migration assay, MDA-MB-231 cells; assay type: cell-based; conditions: 10 μM, 48 h
Procedure, shortened: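 Transwell inserts with 8 μm pore PET membrane; MDA-MB-231 cells were exposed to test compound or solvent control. After incubation, non-migrated cells were wiped off, and migrated cells were crystal violet-stained and counted under a microscope.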

Kallikrein 7 (KLK7) = Kallikrein 7 (KLK7) (Homo sapiens, UniProt P49862); assay: Protease inhibition assay, fluorescent peptide substrate; assay type: biochemical
Chain of Kallikrein 7 (KLK7) (P49862 30-253): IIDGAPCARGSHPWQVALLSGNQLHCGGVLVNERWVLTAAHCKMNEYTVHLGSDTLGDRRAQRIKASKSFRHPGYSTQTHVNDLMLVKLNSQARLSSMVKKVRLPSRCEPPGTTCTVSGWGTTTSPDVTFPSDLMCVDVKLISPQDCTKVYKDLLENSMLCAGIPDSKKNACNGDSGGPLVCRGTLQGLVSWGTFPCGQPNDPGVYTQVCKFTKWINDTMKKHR

[3] = system: panel of 241 GPCR targets; assay: GPCR profiling, gpcrMAX and orphanMAX panels; assay type: cell-based; conditions: 10 μM; hit = > 50% activity or inhibition
Procedure, shortened: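 PathHunter β-arrestin enzyme fragment complementation in HEK293, CHO or U2OS lines stably expressing ProLink-tagged GPCR and EA-tagged β-arrestin. Test compound was 10 μM, one also at 20 μM; vehicle 1% final. Agonist mode: 90 or 180 min at 37 °C or RT. Chemiluminescence read after 1 h detection reagent. % activity/inhibition taken versus vehicle and control ligand.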

[4] = system: MDA-MB-231 breast cancer cells; assay: MTT cell viability assay in MDA-MB-231 cells; assay type: cell-based; conditions: MDA-MB-231, 48 h; for cytotoxicity: MTT, up to 100 μM
Procedure, shortened: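 MDA-MB-231 cells kept in DMEM with 10% FBS were seeded at 10,000 cells/well. After 24 h they were exposed to graded test compound or DMSO solvent control for 48 h. Viability was measured by MTT.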

CCR10 = biological target: T1, CCR10 (Homo sapiens, UniProt P46092); assay: PathHunter β-Arrestin GPCR assay, antagonist mode; assay type: cell-based; conditions: dose-response starting at 20 μM, duplicate
T1 sequence (P46092 1-362): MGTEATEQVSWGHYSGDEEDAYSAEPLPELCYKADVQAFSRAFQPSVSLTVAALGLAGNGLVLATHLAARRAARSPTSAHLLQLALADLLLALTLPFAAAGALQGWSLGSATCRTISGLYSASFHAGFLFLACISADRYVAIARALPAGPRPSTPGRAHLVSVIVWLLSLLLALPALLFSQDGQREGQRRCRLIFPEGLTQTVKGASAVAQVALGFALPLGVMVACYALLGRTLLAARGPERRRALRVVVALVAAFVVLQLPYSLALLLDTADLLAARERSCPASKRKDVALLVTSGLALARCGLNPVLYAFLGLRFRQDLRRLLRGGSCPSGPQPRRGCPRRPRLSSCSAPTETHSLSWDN

OXTR = biological target: T2, OXTR (Homo sapiens, UniProt P30559); assay: PathHunter β-Arrestin GPCR assay, antagonist mode; assay type: cell-based; conditions: dose-response starting at 20 μM, duplicate
T2 sequence (P30559 1-389): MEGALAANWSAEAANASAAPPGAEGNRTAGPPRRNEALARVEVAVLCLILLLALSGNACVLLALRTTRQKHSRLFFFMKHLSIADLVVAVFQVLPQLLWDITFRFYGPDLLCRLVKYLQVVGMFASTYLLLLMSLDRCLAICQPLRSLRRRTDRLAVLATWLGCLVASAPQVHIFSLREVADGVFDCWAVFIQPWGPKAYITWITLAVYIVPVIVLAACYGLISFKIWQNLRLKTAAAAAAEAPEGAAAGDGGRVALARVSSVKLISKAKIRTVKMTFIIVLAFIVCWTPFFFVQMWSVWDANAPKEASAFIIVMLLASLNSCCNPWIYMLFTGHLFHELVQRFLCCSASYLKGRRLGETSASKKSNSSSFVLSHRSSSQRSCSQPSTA

[5] = system: MDA-MB-468 breast cancer cells; assay: Transwell migration assay, MDA-MB-468 cells; assay type: cell-based; conditions: 48 h
Procedure, shortened: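 5000 MDA-MB-468 cells in DMEM with 10% FBS were treated with graded test compound or solvent control. They were seeded into 8 μm pore PET transwell inserts, with the same compound concentration in complete medium on the other side. After 48 h at 37 °C, 5% CO2, non-migrated cells were swabbed off, and migrated cells were crystal violet-stained and counted microscopically. Triplicate.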

[6] = system: MDA-MB-468 breast cancer cells; assay: Dsg-2 shedding in MDA-MB-468 cells; assay type: cell-based
[7] = biological target: KLK7 (substrates desmoglein-2 and E-cadherin) (Homo sapiens, UniProt P49862); assay: Cleavage of KLK7 downstream substrates, biochemical assay; conditions: 10 μM
Chain of KLK7 (substrates desmoglein-2 and E-cadherin) (P49862 30-253): as the sequence (P49862 30-253) above

SSTR3 = SSTR3 (Homo sapiens, UniProt P32745); assay: PathHunter β-Arrestin GPCR assay, antagonist mode; assay type: cell-based; conditions: dose-response starting at 20 μM, duplicate
Chain of SSTR3 (P32745 whole entry): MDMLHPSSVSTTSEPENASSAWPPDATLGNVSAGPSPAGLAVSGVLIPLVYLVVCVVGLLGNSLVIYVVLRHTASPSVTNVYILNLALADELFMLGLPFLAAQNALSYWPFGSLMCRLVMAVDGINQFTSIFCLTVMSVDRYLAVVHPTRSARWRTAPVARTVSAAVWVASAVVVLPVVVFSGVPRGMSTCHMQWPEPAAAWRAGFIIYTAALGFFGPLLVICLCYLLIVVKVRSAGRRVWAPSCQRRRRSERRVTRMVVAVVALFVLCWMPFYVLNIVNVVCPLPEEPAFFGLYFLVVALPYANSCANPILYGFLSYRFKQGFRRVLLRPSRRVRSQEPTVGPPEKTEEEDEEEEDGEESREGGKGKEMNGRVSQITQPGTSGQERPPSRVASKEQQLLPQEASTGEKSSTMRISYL

plasma kallikrein = conditions: read-out: Ki plasma kallikrein; cited from earlier work
MDA-MB-231 cells [8] = assay: CCL27-induced proliferation of MDA-MB-231 cells; assay type: cell-based; conditions: serum deprived conditions, 48 h
Procedure, shortened: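 MDA-MB-231 cells (10,000/well) were seeded in serum-free DMEM for 24 h. For the CCL27 response, cells got graded CCL27 for 48 h. For inhibition, cells were pretreated with test compound for 2 h, then given CCL27 (1 μg/mL final) and incubated 48 h. Viability was read by MTT against solvent control. Mean ± SD, n = 3, two-tailed unpaired t test.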

Molecule: CC[C@H](C)[C@@H](O)C(=O)N1CCC[C@H]1C(=O)NCC(=O)N(C)[C@@H](CC(C)C)C(=O)N[C@@H](C)C(=O)N(C)[C@H](Cc1ccccc1)C(=O)N1CCC[C@H]1C(=O)OC [Compound 1, brintonamide A] ({Hmp(2R,3S)}-PG[NMeL]A[dNMeF]P-OMe)
- activity against the tested GPCR targets [1]: did not show any activity
- inhibition of migration (MDA-MB-231 cells [2]): inactive
- IC50 (Kallikrein 7 (KLK7)): ~20 µM
- hits in GPCR profiling [3]: did not show any hits
- cytotoxicity [4]: did not show any cytotoxicity

Molecule: COC(=O)[C@@H]1CCCN1C(=O)[C@@H](Cc1ccccc1)N(C)C(=O)[C@H](C)NC(=O)[C@H](CC(C)C)N(C)C(=O)CNC(=O)[C@@H]1CCCN1C(=O)[C@H](O)C(C)C [Compound 2, brintonamide B] (H-[dHiv]PG[NMeL]A[dNMeF]P-OMe)
- activity against the tested GPCR targets [1]: did not show any activity
- cytotoxicity [4]: did not show any cytotoxicity

Molecule: CC[C@H](C)[C@@H](OC(=O)[C@H](Cc1ccccc1)N(C)C)C(=O)N1CCC[C@H]1C(=O)NCC(=O)N(C)[C@@H](CC(C)C)C(=O)N[C@@H](C)C(=O)N(C)[C@H](Cc1ccccc1)C(=O)N1CCC[C@H]1C(=O)OC [Compound 3, brintonamide C] (X4-PG[NMeL]A[dNMeF]P-OMe)
- IC50 antagonist CCR10 (CCR10): did not show any activity
- IC50 antagonist OXTR (OXTR): did not show any activity

Molecule: CC[C@H](C)[C@@H](OC(=O)/C=C/c1ccccc1)C(=O)N1CCC[C@H]1C(=O)NCC(=O)N(C)[C@@H](CC(C)C)C(=O)N[C@@H](C)C(=O)N(C)[C@H](Cc1ccccc1)C(=O)N1CCC[C@H]1C(=O)OC [Compound 4, brintonamide D] (X1-PG[NMeL]A[dNMeF]P-OMe)
- migration of MDA-MB-468 cells [5]: inhibiting the migration
- activity against the tested GPCR targets [1]: active against all five tested GPCR targets
- IC50 antagonist CCR10 (CCR10): submicromolar activity
- Dsg-2 shedding [6]: unable to decrease Dsg-2 shedding
- IC50 (Kallikrein 7 (KLK7)): ~20 µM
- cleavage of KLK7 downstream substrates desmoglein-2 and E-cadherin [7]: partially inhibited
- cytotoxic effects ([4]; up to 10 μM (Figure 6B)): no cytotoxic effects

Molecule: CC[C@H](C)[C@@H](OC(=O)/C=C\c1ccccc1)C(=O)N1CCC[C@H]1C(=O)NCC(=O)N(C)[C@@H](CC(C)C)C(=O)N[C@@H](C)C(=O)N(C)[C@H](Cc1ccccc1)C(=O)N1CCC[C@H]1C(=O)OC [Compound 5, brintonamide E] (X3-PG[NMeL]A[dNMeF]P-OMe)
- IC50 antagonist SSTR3 (SSTR3): inactive

Molecule: CC[C@H](C)[C@@H](OC(=O)CCc1ccccc1)C(=O)N1CCC[C@H]1C(=O)NCC(=O)N(C)[C@@H](CC(C)C)C(=O)N[C@@H](C)C(=O)N(C)[C@H](Cc1ccccc1)C(=O)N1CCC[C@H]1C(=O)OC [Compound 6, dehydro-brintonamide D/E] (X2-PG[NMeL]A[dNMeF]P-OMe)
- IC50 antagonist SSTR3 (SSTR3): inactive

Molecule: CC[C@H](C)[C@@H](OC(=O)C#Cc1ccccc1)C(=O)N1CCC[C@H]1C(=O)NCC(=O)N(C)[C@@H](CC(C)C)C(=O)N[C@@H](C)C(=O)N(C)[C@H](Cc1ccccc1)C(=O)N1CCC[C@H]1C(=O)OC [Compound 7, dihydro-brintonamide D/E] (X5-PG[NMeL]A[dNMeF]P-OMe)
- activity against the tested GPCR targets [1]: did not exhibit any activity

Molecule: Ecallantide
- Ki (plasma kallikrein): 0.025 nM

B1: CCL27: C-C motif chemokine ligand 27, ligand of CCR10 (protein, UniProt Q9Y4X3 25-112, looked up)
C-C motif chemokine 27: FLLPPSTACCTQLYRKPLSDKLLRKVIQVELQEADGDCHLQAFVLHLAQRSICIHPQNPSLSQWFEHQERKLHGTLPKLNFGMLRKMG
- cell proliferation in response to CCL27 stimulation (MDA-MB-231 cells [8]): increased in a dose-dependent manner
